# Source: publication PMC2661818 (Psychopharmacology, 2008)
# Structures can show the parent of a compound that is named as a salt. Where two headings read alike, the source gives them in different places.
# What was measured:
# [1] = Plasma cocaine assessment by LC/MS/MS; type: in vivo, Sprague—Dawley rats; conditions: males, 10 mg/kg IP
# [2] = rat, IP injection, cited from earlier work
# [3] = test system: rats; conditions: ref Moffett et al. (2006a), cited from earlier work
# [4] = test system: rats trained to discriminate 10 mg/kg cocaine, IP from saline; type: in vivo, Sprague—Dawley rats; conditions: for Maximal levels of cocaine responding: in each/all rearing groups (BMS, AFR, LMS); for Maximal cocaine responding: SEM in parentheses
# Method in brief: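 Adult Sprague–Dawley rats (6 per rearing condition per sex) from BMS, LMS or AFR rearing, trained at 10 mg/kg IP (15-min pretreatment) vs saline. Tests: 10 consecutive responses on either manipulandum gave a pellet. Novel training-drug doses (0.56–18 mg/kg) in random order; pretreatment 1–120 min. Group mean % drug responding: ≥80% full, ≤20% saline-like. Rates as % of vehicle.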
# [5] = test system: c-Fos; experiment: Cocaine-induced c-Fos expression; type: in vivo, Sprague—Dawley rats; conditions: 10 mg/kg IP, 14 days
# [6] = test system: rats discriminating cocaine injections; conditions: cited from earlier work; for Cocaine-like responding (partial): ref Witkin et al. 1991; for Substitution for the cocaine cue: reduced training dose (3.0 mg/kg cocaine), ref Terry et al. 1994
# [7] = females, all rearing conditions
smiles,measurement,setting,value
"COC(=O)[C@H]1[C@@H](OC(=O)c2ccccc2)C[C@@H]2CC[C@H]1N2C [cocaine, Cocaine hydrochloride]","Plasma cocaine levels, effect of time",[1],decreasing from 15 to 60 min
same,Time to peak plasma,[2]; ref Misra et al. 1974,4 h
same,Elimination half-life (t1/2),[2]; ref Nayak et al. 1976,48 to 60 min
same,Self-administration,[3]; BMS rats,did not self administer cocaine above saline levels at any dose tested
same,Dose at which self-administration was acquired,[3]; LMS rats,0.0625 mg/kg/infusion
same,Effect on rate of responding,[4]; [7],dose dependently decreased rate of responding
same,Effect on rate of responding,"[4]; males, all rearing conditions",did not have an effect on rate of responding
same,Cocaine-appropriate responding as a function of dose,"[4]; novel doses 0.56–18 mg/kg, all groups",dose-dependent increases in cocaine-appropriate responding
same,"Fos-IR, cocaine- vs saline-treated","[5]; AFR females, NAcc Core and central CPu",significantly greater Fos-IR
same,"c-Fos expression, cocaine- vs saline-treated","[5]; AFR males, central and dorsomedial CPu",trend for significantly greater c-Fos expression
same,"c-Fos expression, cocaine- vs saline-treated","[5]; BMS males and females, any brain region examined",never statistically significant differences
same,"c-Fos, cocaine- vs saline-treated","[5]; LMS males, ICjM",showed significance
"Oc1cc2c(cc1O)C(c1ccccc1)CNCC2 (stereo not shown) [SKF38393, SKF38393 hydrobromide]",Effect on rate of responding,[4]; [7],dose dependently decreased
same,Maximal levels of cocaine responding,[4]; females,approximately 50%
same,Generalization profile,"[4]; males, AFR and LMS, 18 mg/kg",partial generalization
same,Maximal cocaine responding,"[4]; males, AFR",81.41%
same,Rates of responding (disrupted),"[4]; males, BMS and AFR groups, 32 mg/kg",< 0.20 mean responses per second
same,Maximal cocaine responding,"[4]; males, BMS",95.68%
same,Maximal cocaine responding,"[4]; males, LMS",83.52%
same,Effect on rate of responding,"[4]; males, all rearing conditions",dose-dependent decreases in rates
same,Generalization profile,"[4]; males, all rearing conditions, 10 mg/kg",partial generalization
same,Cocaine-like responding (partial),[6]; 10 mg/kg cocaine training dose,20–80%
same,Substitution for the cocaine cue,[6],substitute fully
"CCCN1CCC[C@@H]2Cc3n[nH]cc3C[C@H]21 [quinpirole, quinpirole hydrochloride]",Generalization profile,"[4]; females, all groups, doses of 0.061–0.18 mg/kg",intermediate levels of responding
same,Effect on rate of responding,[4]; [7],dose dependently decreased
same,Maximal levels of cocaine responding,[4]; females,~80%
same,Generalization profile,"[4]; males, LMS, all doses except 0.125 mg/kg",only partial generalization
same,Effect on rate of responding,"[4]; males, all rearing conditions",dose dependently decreased the number of responses
same,Generalization to the cocaine cue,"[6]; 10 mg/kg cocaine training dose, ref Barrett and Appel 1989, Callahan et al. 1991, Callahan and Cunningham 1993",full generalization
same,Cocaine-like responding (partial),[6]; 10 mg/kg cocaine training dose,20–80%
same,Substitution for the cocaine cue,[6],substitute fully
"Fc1ccc(C(OCCN2CCN(CCCc3ccccc3)CC2)c2ccc(F)cc2)cc1 [GBR12909, GBR12909 bismesylate hydrate]",Doses producing more cocaine-like responding,"[4]; females, AFR",5.6 to 18 mg/kg
same,Maximal cocaine responding,"[4]; females, AFR",80.28%
same,Maximal cocaine responding,"[4]; females, BMS",99.64%
same,Doses producing more partial responding,"[4]; females, LMS",3.2 to 10 mg/kg
same,Maximal cocaine responding,"[4]; females, LMS",83.39%
same,Effect on rate of responding,[4]; [7],dose dependently decreased
same,Generalization profile,"[4]; males, AFR, two lowest doses (1.0–3.2 mg/kg)",partial cocaine responding
same,Generalization profile,"[4]; males, BMS and LMS, two lowest doses (1.0–3.2 mg/kg)",saline responding
same,Effect on rate of responding,"[4]; males, all rearing conditions",dose dependently decreased rate of responding
